# Target: Indolethylamine N-methyltransferase (Homo sapiens, UniProt O95050)
# Experiment: Inhibition of human lung INMT using N-methyltryptamine as substrate after 90 mins by liquid scintillation counting in presence of S-methyl-[14C]adenosylmethionine
# Chain of Indolethylamine N-methyltransferase (Homo sapiens, UniProt O95050) (O95050 whole entry): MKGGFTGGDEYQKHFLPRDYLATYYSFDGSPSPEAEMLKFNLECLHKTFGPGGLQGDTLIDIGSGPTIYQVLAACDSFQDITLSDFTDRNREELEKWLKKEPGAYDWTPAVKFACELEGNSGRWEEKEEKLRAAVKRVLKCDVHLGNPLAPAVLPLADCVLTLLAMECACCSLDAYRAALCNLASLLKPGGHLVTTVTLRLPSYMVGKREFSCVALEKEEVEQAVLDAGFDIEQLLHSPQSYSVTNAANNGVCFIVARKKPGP
row,IC50 [µM],SMILES
1,> 86.6,Cn1cc(C(F)(F)F)sc1=N
2,852,C1CCN2CCCC2=NC1

row,SMILES,IC50 [µM]
1,C1CCC2=NCCCN2CC1,25.7

# Target: Indolethylamine N-methyltransferase (Oryctolagus cuniculus, UniProt O97972)
# Experiment: Inhibition of New Zealand white rabbit lung INMT using N-methyltryptamine as substrate after 60 to 90 mins by liquid scintillation counting in presence of S-methyl-[14C]adenosylmethionine
# In short: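 Enzyme from male rabbit lung: homogenate in 0.15 M KCl with 10^-4 M DTT and EDTA, 50 000 g supernatant, 40-60% ammonium sulfate fraction dialysed (some runs further Sephadex G-150 purified). Incubation in potassium phosphate pH 7.9 with N-methyltryptamine and S-[methyl-14C]adenosylmethionine, test compound in water or 5% DMSO, 37 °C. Stopped with borate pH 10; 14C-DMT extracted into isoamyl alcohol.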
# Chain of Indolethylamine N-methyltransferase (Oryctolagus cuniculus, UniProt O97972) (O97972 whole entry): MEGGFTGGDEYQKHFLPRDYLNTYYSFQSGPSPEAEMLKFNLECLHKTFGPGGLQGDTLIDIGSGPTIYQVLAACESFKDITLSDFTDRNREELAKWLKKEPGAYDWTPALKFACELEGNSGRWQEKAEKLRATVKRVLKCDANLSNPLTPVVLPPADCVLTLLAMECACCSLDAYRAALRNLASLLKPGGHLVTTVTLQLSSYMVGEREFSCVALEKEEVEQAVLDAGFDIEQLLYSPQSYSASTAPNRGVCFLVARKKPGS
row,SMILES,IC50 [µM]
1,Cn1c(F)cccc1=N,5.3
2,CN1CCCSC1=N,2
3,C/N=C1\CCCN1C,31.2
4,Cn1cccc(C#N)c1=N,179
5,Cn1cc(F)ccc1=N,69.8
6,CN1CCOC1=N,40
7,c1cn2c(n1)CCC2,83.1
8,CNN1CCSC1=N,1.5
9,c1ccc2c(c1)CN1CCN=C21,> 330
10,CN1CCC=CC1=N,0.9
11,CN1CCSCC1=N,6.3
12,C[n+]1ccccc1CC#N,> 11.7
13,N=c1ccccn1CC(F)(F)F,> 9.7
14,C[N+]1=C2CCCN2CCC1,38.7
15,Cc1cc(=N)sn1C,19.6
16,C/N=C1\SCCN1C,8.1
17,C(=C1/CCC2=NCCCN21)/c1ccccc1,37.1
18,C1CCC2=NCCCN2CC1,8
19,NC1=NCCC1,33.6

row,SMILES,IC50 [µM]
1,CN1CCC/C1=N\C1CC1,> 10.3
2,CC1CN(C)C(=N)S1 (stereo not drawn),7.9
3,Cn1cccc/c1=N\CCO,> 8.9
4,C/N=c1\cnsn1C,5.2
5,N=C1CCCN1C1CC1,67
6,CN1CCSC1=N.I,0.8
7,Cn1cc(C(F)(F)F)sc1=N,> 88.6
8,Cn1ccsc1=N,2
9,Cc1ccn(C)c(=N)c1,2.8
10,CN1CCCC1=N,1.5
11,CCCN1CCSC1=N,9.9
12,CC(C)CN1CCCC1=N,19.4
13,CN1C=CSCC1=N,3
14,CN1C=CCSC1=N,2
15,C=CCn1ccccc1=N,1.58
16,C=CCN1CCSC1=N,7.1
17,CCOC(CN1CCCC1=N)OCC,> 106
18,CCN1CCCSC1=N,1.8
19,N#CCn1ccc(=N)cc1,> 148

row,SMILES,IC50 [µM]
1,CN1CCC/C1=N\CC(F)(F)F,> 92.6
2,Cn1c(N)cccc1=N,6.2
3,CCN1CCCC1=N,1.6
4,C#CCN1CCSC1=N,13.8
5,C/N=C1\CSC=CN1C,9.8
6,CCN1CCSC1=N,0.2
7,Cn1cccc/c1=N\CC(F)(F)F,> 9.2
8,C/N=C1/NCCS1,7.7
9,CCOc1cccc(=N)n1C,> 10.3
10,Cn1ccncc1=N,> 5260
11,Cn1ccc(=N)cc1,6.2
12,C/N=c1\ccsn1C,6.9
13,N=C1CCCN1CCc1ccccc1,3720
14,C/N=c1\cccc(F)n1C,74
15,C/N=c1\cccc(NC)n1C,13.1
16,C1CN=C2CCCN2C1,1.67
17,N=C1SCCN1Cc1ccncc1,> 6.9
18,C/N=C1\CCCN1,27.1

# Now from value to compound:
row,IC50 [µM],SMILES
1,9.3,CC1CCC2=NCCN21 (stereo not drawn)
2,13.8,C1CN2CCOCC2=N1
3,54.2,CC1(C)CC2=NCCN2C1
4,43.3,C=C1CN=C2CCCN2C1
5,13.2,CC1CCC2=NCCCN21 (stereo not drawn)
6,30.3,CC1CN2CCN=C2CS1 (stereo not drawn)
7,> 10.1,Cn1cccc/c1=N\C1CC1
8,141,C1CCC2(CC1)CCC1=NCCN12
9,0.5,C1CN2CCSCC2=N1.O=C(O)/C=C/C(=O)O
10,> 330,C1CN2C(=N1)C1CC3CC(C1)CC2C3
11,3.8,CC1CC2=NCCN2C1 (stereo not drawn)
12,> 330,c1ccc2c(c1)SCC1=NCCN12
13,7,CC1CC2=NCCCN2C1 (stereo not drawn)
14,74.8,C1CCN2CCCC2=NC1
15,45.4,CC1=CSCC2=NCCN12
16,3.6,[O-][S+]1CCN2CCN=C2C1 (stereo not drawn)
17,> 330,c1ccc(C2(c3ccccc3)CC3=NCCN3C2)cc1
18,0.17,C1CCN2CCN=C2C1
19,16.4,c1ccc2c(c1)CC1C2CC2=NCCN21 (stereo not drawn)
20,1.6,Cn1ccccc1=N
21,0.04,C1CC2=NCCN2C1
22,> 330,c1ccc(C2CC3=NCCN3C2)cc1 (stereo not drawn)
23,0.7,C1CCN2CCCN=C2C1
24,18,C1=CN2CCN=C2CS1
25,52.2,ClC1CCCN2CCN=C12 (stereo not drawn)

# System: Oryctolagus cuniculus
# Experiment: In vivo inhibition of New Zealand white rabbit lung INMT at 0.02 %, po in drinking water for 12 days
# Format: functional
# In short: (§1)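 Male NZW rabbits, three per group, received compound in drinking water (pH 7) throughout, with water for controls. Afterwards decapitated and bled out. Crude lung INMT (54 000g supernatant) assayed by the standard in vitro [14C]SAM/NMT method. Activity taken as cpm/mg protein after 1 h at 37 °C, read in the toluene-isoamyl alcohol phase. Means ± SEM.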
row,SMILES,inhibition (INH) [%]
1,CN1CCSC1=N.I,76

# System: Oryctolagus cuniculus
# Experiment: In vivo inhibition of New Zealand white rabbit INMT-mediated [14C]NMT to [14C]DMT conversion in lung at 0.5 %, po in drinking water for 5 days
# Format: functional
# In short: (§2)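 Male NZW rabbits (400-500 g), three per group, given 0.5% (v/v) in drinking water for 5 days; controls water. Day 5: pheniprazine 5 mg/kg iv, then 6 h later 25 µCi (0.5 mg) [14C]NMT iv. After 5 min, decapitation; lung and brain frozen in liquid nitrogen. [14C]DMT counted as cpm/g tissue. Values are means of three animals, with Student's t test.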
row,SMILES,inhibition (INH) [%]
1,C1CN2CCSCC2=N1.O=C(O)/C=C/C(=O)O,64

# System: Oryctolagus cuniculus
# Experiment: In vivo inhibition of New Zealand white rabbit INMT-mediated [14C]NMT to [14C]DMT conversion in brain at 0.5 %, po in drinking water for 5 days
# Format: functional
# In short: as §2
row,SMILES,inhibition (INH) [%]
1,C1CN2CCSCC2=N1.O=C(O)/C=C/C(=O)O,57

# System: Oryctolagus cuniculus
# Experiment: In vivo inhibition of New Zealand white rabbit lung INMT at 0.5 %, po in drinking water for 5 days
# Format: functional
# In short: as §1
row,SMILES,inhibition (INH) [%]
1,C1CN2CCSCC2=N1.O=C(O)/C=C/C(=O)O,75
